Measurements as given in ChEMBL document CHEMBL2417369, “Synthesis and evaluation of heteroaryl substituted diazaspirocycles as scaffolds to probe the ATP-binding site of protein kinases” (Bioorg Med Chem, 2013).

Experiments:
[1] = biological target: T1, Serine/threonine-protein kinase Chk1 (Homo sapiens, UniProt O14757); test: Inhibition of CHK1 (unknown origin) by Z'-Lyte assay
T1 sequence (O14757 whole entry): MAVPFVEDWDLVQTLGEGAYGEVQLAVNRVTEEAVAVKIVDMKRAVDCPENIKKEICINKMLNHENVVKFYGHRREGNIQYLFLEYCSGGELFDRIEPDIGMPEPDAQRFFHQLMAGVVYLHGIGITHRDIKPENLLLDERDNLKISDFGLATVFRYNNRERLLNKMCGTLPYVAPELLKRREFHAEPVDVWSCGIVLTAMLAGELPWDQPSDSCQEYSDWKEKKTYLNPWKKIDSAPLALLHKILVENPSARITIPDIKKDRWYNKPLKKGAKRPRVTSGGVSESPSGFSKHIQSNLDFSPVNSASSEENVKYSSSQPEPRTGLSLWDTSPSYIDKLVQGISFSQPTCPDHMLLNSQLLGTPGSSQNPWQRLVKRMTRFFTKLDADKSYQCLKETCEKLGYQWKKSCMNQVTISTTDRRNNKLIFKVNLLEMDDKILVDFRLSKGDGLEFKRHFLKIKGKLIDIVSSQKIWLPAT
Summary of the method: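 CHK1 IC50 was obtained by titration in the Z'-Lyte assay format, run as an outsourced screening service.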

[2] = biological target: Tyrosine-protein kinase Fer (Homo sapiens) (UniProt P16591); test: Inhibition of FER (unknown origin) at 30 uM by microfluidic mobility shift assay relative to control
Summary of the method: (§1)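 Single-point screen at 30 µM test compound across a 24-kinase panel in a microfluidic assay format. ATP was set near each enzyme's Km,[ATP]. […] The pan-AGC inhibitor H-89 served as an internal control on every assay plate.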

[3] = biological target: Receptor-type tyrosine-protein kinase FLT3 (Homo sapiens) (UniProt P36888); test: Inhibition of FLT3 (unknown origin) at 30 uM by microfluidic mobility shift assay relative to control; summary of the method: as §1
Chain of Receptor-type tyrosine-protein kinase FLT3 (Homo sapiens) (P36888 whole entry): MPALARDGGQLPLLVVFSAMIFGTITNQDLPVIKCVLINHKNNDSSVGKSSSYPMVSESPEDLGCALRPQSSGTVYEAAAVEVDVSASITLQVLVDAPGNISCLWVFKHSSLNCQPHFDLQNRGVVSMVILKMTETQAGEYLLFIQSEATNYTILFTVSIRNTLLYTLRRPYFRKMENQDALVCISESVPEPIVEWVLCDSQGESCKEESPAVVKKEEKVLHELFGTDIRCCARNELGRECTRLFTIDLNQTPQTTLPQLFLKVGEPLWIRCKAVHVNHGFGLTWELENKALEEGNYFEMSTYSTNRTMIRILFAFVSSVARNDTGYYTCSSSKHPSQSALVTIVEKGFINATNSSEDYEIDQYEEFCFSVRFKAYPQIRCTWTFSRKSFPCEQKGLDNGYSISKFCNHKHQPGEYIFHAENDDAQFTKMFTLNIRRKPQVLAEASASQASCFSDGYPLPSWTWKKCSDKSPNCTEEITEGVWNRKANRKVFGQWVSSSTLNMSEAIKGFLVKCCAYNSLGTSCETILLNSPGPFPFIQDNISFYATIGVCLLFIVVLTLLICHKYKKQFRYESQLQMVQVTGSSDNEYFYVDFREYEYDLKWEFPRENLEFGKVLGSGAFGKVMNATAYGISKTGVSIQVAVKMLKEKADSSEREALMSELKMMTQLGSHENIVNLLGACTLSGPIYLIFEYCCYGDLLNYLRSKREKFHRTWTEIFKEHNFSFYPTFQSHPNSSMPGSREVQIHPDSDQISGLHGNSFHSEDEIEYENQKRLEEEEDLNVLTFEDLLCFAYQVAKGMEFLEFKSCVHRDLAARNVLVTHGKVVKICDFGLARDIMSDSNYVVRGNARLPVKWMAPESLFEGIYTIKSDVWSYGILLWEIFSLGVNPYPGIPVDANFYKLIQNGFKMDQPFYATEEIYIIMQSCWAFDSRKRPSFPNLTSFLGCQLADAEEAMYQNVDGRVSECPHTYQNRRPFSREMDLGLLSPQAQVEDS

[4] = biological target: Tyrosine-protein kinase SYK (Homo sapiens) (UniProt P43405); test: Inhibition of SYK (unknown origin) at 30 uM by microfluidic mobility shift assay relative to control
Summary of the method: (§2)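 Single-point screen against a 24-kinase panel in a commercial microfluidic assay format. Compounds were tested at 30 µM, with ATP at approximately the Km,[ATP] of each enzyme. H-89 was included on each assay plate as an internal control.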

[5] = biological target: Platelet-derived growth factor receptor (Homo sapiens) (UniProt P09619+P16234); test: Inhibition of PDGFR (unknown origin) at 30 uM by microfluidic mobility shift assay relative to control; format: protein-complex assay; summary of the method: as §1
[6] = biological target: Fibroblast growth factor receptor 3 (Homo sapiens) (UniProt P22607); test: Inhibition of FGFR3 (unknown origin) at 30 uM by microfluidic mobility shift assay relative to control; summary of the method: as §1
Chain of Fibroblast growth factor receptor 3 (Homo sapiens) (P22607 23-806 limits assumed): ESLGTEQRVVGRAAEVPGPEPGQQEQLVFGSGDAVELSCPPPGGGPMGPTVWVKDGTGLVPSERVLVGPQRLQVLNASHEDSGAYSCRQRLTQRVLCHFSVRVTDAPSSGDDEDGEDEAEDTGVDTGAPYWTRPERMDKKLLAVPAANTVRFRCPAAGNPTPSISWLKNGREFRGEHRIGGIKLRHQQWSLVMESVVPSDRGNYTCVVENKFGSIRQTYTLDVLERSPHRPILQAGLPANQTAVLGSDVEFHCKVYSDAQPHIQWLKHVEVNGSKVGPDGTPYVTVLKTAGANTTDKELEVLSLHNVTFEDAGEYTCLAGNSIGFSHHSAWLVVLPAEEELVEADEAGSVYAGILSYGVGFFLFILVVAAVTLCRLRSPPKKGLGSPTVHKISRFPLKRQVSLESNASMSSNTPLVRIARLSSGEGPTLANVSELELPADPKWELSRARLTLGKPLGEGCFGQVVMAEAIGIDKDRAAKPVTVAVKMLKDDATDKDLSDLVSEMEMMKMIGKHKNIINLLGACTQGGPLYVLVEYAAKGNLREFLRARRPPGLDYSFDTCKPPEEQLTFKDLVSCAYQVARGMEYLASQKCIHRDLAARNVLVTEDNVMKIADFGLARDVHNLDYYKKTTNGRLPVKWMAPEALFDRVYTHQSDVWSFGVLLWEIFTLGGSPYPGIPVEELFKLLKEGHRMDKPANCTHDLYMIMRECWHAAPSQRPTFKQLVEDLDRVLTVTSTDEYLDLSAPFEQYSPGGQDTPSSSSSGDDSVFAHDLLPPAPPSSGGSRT

[7] = tested on: Tyrosine-protein kinase ABL1 (Homo sapiens), P00519 [H396P]; test: Inhibition of ABL H396P mutant (unknown origin) at 30 uM by microfluidic mobility shift assay relative to control; format: protein assay; summary of the method: as §1
[8] = tested on: Tyrosine-protein kinase ABL1 (Homo sapiens), P00519 [Q252H]; test: Inhibition of ABL Q252H mutant (unknown origin) at 30 uM by microfluidic mobility shift assay relative to control; format: protein assay; summary of the method: as §1
[9] = biological target: Cyclin-dependent kinase 2 (Homo sapiens) (UniProt P24941); test: Inhibition of CDK2 (unknown origin) at 30 uM by microfluidic mobility shift assay relative to control; summary of the method: as §1
[10] = biological target: T2, Serine/threonine-protein kinase BRSK1 (Homo sapiens) (UniProt Q8TDC3); test: Inhibition of BRSK1 (unknown origin) at 30 uM by microfluidic mobility shift assay relative to control; summary of the method: as §1
T2 sequence (whole entry): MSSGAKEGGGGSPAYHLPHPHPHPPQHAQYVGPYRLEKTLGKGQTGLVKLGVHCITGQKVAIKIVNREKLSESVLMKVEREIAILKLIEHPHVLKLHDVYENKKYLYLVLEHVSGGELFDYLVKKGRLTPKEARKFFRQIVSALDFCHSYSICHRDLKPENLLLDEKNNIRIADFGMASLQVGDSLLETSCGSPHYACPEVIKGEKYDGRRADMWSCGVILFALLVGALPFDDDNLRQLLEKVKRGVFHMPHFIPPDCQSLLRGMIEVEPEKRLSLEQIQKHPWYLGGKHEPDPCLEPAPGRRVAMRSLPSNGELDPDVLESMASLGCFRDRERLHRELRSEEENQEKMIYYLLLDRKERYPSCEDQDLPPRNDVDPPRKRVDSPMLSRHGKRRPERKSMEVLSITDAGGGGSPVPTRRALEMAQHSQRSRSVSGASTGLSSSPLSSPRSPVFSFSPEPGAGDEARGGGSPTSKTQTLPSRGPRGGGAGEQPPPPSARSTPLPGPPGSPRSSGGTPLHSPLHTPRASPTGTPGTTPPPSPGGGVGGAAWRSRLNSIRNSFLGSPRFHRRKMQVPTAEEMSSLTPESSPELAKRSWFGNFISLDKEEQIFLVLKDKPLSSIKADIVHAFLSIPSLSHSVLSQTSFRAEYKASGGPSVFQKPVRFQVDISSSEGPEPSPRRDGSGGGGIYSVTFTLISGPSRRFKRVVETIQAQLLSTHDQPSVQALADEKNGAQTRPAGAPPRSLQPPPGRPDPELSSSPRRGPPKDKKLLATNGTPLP

[11] = biological target: Calcium/calmodulin-dependent protein kinase type II subunit beta (Homo sapiens) (UniProt Q13554); test: Inhibition of CAMK2beta (unknown origin) at 30 uM by microfluidic mobility shift assay relative to control; summary of the method: as §1
Chain of Calcium/calmodulin-dependent protein kinase type II subunit beta (Homo sapiens) (Q13554 whole entry): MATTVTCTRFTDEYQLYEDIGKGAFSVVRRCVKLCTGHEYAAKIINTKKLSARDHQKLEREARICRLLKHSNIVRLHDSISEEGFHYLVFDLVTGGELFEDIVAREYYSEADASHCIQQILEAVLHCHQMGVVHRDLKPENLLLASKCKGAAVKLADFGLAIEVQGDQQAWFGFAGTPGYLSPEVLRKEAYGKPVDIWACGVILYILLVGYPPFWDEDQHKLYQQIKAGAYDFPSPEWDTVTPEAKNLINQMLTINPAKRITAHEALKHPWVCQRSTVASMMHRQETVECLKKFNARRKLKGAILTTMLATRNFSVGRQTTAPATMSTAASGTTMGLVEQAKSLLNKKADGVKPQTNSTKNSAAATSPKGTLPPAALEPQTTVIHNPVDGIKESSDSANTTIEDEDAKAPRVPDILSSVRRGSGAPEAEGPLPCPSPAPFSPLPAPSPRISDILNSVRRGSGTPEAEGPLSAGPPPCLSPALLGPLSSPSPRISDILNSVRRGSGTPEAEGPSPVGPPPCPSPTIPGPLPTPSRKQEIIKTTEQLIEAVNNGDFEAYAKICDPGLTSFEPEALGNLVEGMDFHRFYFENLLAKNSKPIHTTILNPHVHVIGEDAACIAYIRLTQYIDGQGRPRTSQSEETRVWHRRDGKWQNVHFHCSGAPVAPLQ

Homo sapiens [12] = organism: Homo sapiens; test: Inhibition of CAMK2 (unknown origin) at 30 uM by microfluidic mobility shift assay relative to control; summary of the method: as §1
Homo sapiens [13] = organism: Homo sapiens; test: Inhibition of PKGalpha (unknown origin) at 30 uM by microfluidic mobility shift assay relative to control; summary of the method: as §2
[14] = biological target: Protein kinase C eta type (Homo sapiens) (UniProt P24723); test: Inhibition of PKCeta (unknown origin) at 30 uM by microfluidic mobility shift assay relative to control; summary of the method: as §2
[15] = biological target: Ribosomal protein S6 kinase alpha-2 (Homo sapiens) (UniProt Q15349); test: Inhibition of RSK3 (unknown origin) at 30 uM by microfluidic mobility shift assay relative to control; summary of the method: as §2
Chain of Ribosomal protein S6 kinase alpha-2 (Homo sapiens) (Q15349 whole entry): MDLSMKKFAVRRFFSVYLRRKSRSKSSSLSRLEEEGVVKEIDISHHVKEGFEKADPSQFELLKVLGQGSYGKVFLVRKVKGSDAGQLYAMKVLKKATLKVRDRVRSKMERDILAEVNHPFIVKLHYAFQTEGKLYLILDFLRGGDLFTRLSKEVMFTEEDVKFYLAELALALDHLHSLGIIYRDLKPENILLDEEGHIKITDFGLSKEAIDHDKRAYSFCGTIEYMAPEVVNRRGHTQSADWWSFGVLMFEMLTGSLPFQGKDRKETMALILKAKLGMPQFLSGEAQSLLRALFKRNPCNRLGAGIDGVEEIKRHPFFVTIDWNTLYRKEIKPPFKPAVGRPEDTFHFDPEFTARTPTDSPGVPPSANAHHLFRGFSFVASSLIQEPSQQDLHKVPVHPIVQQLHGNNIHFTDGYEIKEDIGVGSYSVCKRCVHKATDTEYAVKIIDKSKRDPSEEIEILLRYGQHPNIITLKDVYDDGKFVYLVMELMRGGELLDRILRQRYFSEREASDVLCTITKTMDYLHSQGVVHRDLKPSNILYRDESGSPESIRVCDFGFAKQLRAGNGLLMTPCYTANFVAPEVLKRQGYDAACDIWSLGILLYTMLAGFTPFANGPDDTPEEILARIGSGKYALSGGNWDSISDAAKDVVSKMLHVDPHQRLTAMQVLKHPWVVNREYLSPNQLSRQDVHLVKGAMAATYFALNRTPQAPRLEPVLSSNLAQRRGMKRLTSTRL

[16] = biological target: Mitogen-activated protein kinase kinase kinase kinase 4 (Homo sapiens) (UniProt O95819); test: Inhibition of HGK (unknown origin) at 30 uM by microfluidic mobility shift assay relative to control; summary of the method: as §1
Chain of Mitogen-activated protein kinase kinase kinase kinase 4 (Homo sapiens) (O95819 2-1239 limits assumed): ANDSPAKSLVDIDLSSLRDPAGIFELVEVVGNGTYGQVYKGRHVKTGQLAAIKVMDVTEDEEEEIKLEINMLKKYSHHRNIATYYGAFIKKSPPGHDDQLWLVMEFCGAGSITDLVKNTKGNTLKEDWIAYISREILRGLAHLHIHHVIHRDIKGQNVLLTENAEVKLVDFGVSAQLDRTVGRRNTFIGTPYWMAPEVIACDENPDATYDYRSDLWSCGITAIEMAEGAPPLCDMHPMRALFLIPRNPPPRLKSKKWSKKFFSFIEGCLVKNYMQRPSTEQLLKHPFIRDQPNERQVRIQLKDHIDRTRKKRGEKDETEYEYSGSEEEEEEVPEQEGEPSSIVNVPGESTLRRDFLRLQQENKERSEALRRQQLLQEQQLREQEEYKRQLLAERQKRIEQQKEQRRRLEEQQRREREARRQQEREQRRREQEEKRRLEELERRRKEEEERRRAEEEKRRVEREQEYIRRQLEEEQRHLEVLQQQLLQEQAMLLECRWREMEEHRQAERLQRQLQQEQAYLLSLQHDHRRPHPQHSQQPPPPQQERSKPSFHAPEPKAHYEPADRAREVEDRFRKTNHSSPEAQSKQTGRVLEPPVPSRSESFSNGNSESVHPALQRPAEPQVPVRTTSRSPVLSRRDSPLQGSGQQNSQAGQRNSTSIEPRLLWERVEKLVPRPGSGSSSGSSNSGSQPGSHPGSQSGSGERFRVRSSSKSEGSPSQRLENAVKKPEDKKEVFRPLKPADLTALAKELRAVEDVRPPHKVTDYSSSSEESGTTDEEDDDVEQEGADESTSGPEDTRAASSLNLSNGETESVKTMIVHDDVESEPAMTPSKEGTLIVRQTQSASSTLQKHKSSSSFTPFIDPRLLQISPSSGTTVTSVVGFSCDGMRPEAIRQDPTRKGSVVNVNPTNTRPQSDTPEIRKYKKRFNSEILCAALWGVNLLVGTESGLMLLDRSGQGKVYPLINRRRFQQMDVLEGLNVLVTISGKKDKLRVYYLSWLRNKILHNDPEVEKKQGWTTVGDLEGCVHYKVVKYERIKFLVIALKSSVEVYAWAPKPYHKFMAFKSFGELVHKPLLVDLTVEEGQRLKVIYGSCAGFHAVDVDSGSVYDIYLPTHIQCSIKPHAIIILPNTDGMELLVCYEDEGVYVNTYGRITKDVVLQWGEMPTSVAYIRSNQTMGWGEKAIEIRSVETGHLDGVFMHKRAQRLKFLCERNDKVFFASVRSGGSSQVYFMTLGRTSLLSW

[17] = biological target: RAF proto-oncogene serine/threonine-protein kinase (Homo sapiens) (UniProt P04049); test: Inhibition of c-RAF (unknown origin) at 30 uM by microfluidic mobility shift assay relative to control; summary of the method: as §2
[18] = biological target: Calcium/calmodulin-dependent protein kinase type II subunit gamma (Homo sapiens) (UniProt Q13555); test: Inhibition of CAMK2gamma (unknown origin) at 30 uM by microfluidic mobility shift assay relative to control
Chain of Calcium/calmodulin-dependent protein kinase type II subunit gamma (Homo sapiens) (Q13555 whole entry, looked up): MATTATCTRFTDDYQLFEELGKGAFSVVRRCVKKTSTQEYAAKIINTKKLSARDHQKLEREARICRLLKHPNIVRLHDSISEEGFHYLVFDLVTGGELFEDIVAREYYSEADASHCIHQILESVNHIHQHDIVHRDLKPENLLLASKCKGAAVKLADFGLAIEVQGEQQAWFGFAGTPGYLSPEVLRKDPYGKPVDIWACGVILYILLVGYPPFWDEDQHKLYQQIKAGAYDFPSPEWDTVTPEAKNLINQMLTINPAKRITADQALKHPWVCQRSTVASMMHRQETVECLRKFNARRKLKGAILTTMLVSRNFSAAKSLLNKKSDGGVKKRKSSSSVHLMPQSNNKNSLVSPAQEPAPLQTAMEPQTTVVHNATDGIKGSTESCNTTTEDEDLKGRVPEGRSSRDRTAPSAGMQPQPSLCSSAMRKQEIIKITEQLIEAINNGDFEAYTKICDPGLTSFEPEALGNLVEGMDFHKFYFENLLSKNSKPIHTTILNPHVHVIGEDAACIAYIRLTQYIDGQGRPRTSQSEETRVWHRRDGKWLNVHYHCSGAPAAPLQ

Row | inhibition [2] [%] | inhibition [3] [%] | inhibition [4] [%] | inhibition [5] [%] | inhibition [6] [%] | inhibition [7] [%] | inhibition [8] [%] | inhibition [9] [%] | inhibition [10] [%] | inhibition [11] [%] | inhibition (Homo sapiens [12]) [%] | inhibition (Homo sapiens [13]) [%] | inhibition [14] [%] | inhibition [15] [%] | inhibition [16] [%] | inhibition [17] [%] | inhibition [18] [%] | Structure (SMILES) | IC50 [1] [µM]
1 | 12 | 25 | 24 | 29 | 7 | 42 | 30 | 19 | 13 | 32 | 13 | 99 | 61 | 81 | 7 | 13 | 18 | c1ccc(C2CCNC3(CCN(c4ncnc5[nH]cnc45)CC3)C2)cc1 (racemic) | –
2 | 2 | 10 | 8 | 20 | 7 | 15 | 12 | 21 | 16 | 29 | 17 | 99 | 71 | 91 | 2 | 15 | 17 | c1ccc(CC2CCNC3(CCN(c4ncnc5[nH]cnc45)CC3)C2)cc1 (racemic) | –
3 | 10 | 28 | 0 | 28 | 10 | 28 | 30 | 15 | 10 | 17 | 9 | 86 | 35 | 57 | 5 | 11 | 17 | c1ccc(CC2CCC3(CCN(c4ncnc5[nH]cnc45)CC3)NC2)cc1 (racemic) | –

The remaining lines, values behind:

Row | Structure (SMILES) | inhibition [2] [%] | inhibition [3] [%] | inhibition [4] [%] | inhibition [5] [%] | inhibition [6] [%] | inhibition [7] [%] | inhibition [8] [%] | inhibition [9] [%] | inhibition [10] [%] | inhibition [11] [%] | inhibition (Homo sapiens [12]) [%] | inhibition (Homo sapiens [13]) [%] | inhibition [14] [%] | inhibition [15] [%] | inhibition [16] [%] | inhibition [17] [%] | inhibition [18] [%] | IC50 [1] [µM]
4 | c1nc(N2CCC3(CCCCN3)CC2)c2nc[nH]c2n1 | – | – | – | – | – | – | – | – | – | – | – | – | – | – | – | – | – | 18
5 | c1nc(N2CCC3(CCCNC3)CC2)c2nc[nH]c2n1 | – | – | – | – | – | – | – | – | – | – | – | – | – | – | – | – | – | 1.8
6 | O=S(=O)(c1cccc2cnccc12)N1CCCC2(CCCNC2)C1 (centres undefined) | – | – | – | – | – | – | – | – | – | – | – | – | – | – | – | – | – | 12.8
